This note sets out measurements from ChEMBL document CHEMBL1926588, “Sulfur and selenium derivatives of quinazoline and pyrido[2,3-d]pyrimidine: synthesis and study of their potential cytotoxic activity in vitro” (Eur J Med Chem, 2012).

Bounds are passed on as bounds.

One data set deals with HT-29. Nature of the data set: Cytotoxicity against human HT-29 cells after 72 hrs by MTT assay. The class given is functional. The conditions noted are these: HT-29, 72 h; for CC50: read-out: LC50 (the source's name). An outline of the steps: (§1)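 MTT read-out after 72 h exposure at 37 °C in humidified 5% CO2, with five concentrations between 0.01 and 100. GI50 is 50% growth reduction versus untreated controls, TGI is complete growth inhibition, and LC50 is the concentration killing 50% of cells. Minimum three independent experiments.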
(Tetrazolium assays rely on reduction of a dye to a coloured formazan, in cell work by metabolically active cells.)

Data set [1] is described as follows: Cytotoxicity against human BEAS2B cells after 72 hrs by MTT assay. The class given is cell-based, BEAS-2B. The note with it: for GI50 at 72 h: BEAS2B cells; for LC50 / TGI: beas-2b, 72 h. An outline of the steps: as §1
The nature of data set [2]: Cytotoxicity against human 184B5 cells after 72 hrs by MTT assay. The conditions noted are these: for GI50 at 72 h: 184B5 cells; for LC50 / TGI: 184b5, 72 h. The class given is cell-based. In a few lines:
as §1

The test system of the next data set is MCF7. As to the kind of experiment: Cytotoxicity against human MCF7 cells after 72 hrs by MTT assay. The class given is functional. The conditions noted are these: MCF7, 72 h. An outline of the steps: as §1
The test system of another data set is CCRF-CEM. Nature of the data set: Cytotoxicity against human CCRF-CEM cells after 72 hrs by MTT assay. The class given is functional. The conditions noted are these: for CC50: read-out: LC50 (the source's name). In a few lines:
as §1

Data set [3] is described as follows: Cytotoxicity against human HTB-54 cells after 72 hrs by MTT assay. The class given is functional. The note with it: HTB-54, 72 h; for CC50: read-out: LC50 (the source's name). In a few lines:
as §1

As usually defined, the GI50 is the concentration that inhibits growth by half. A high value points to lower sensitivity of the cells. In general, TGI refers to the concentration at which net growth stops. For orientation: LC50 means the concentration lethal to half of the exposed cells or organisms.

Take `CSc1ccc(CNc2nc([SeH])nc3ccccc23)cc1`: the GI50 stood at 42.9 µM in the data set with HT-29, 48.1 µM in the data set on MCF7, 71.9 µM in the data set with CCRF-CEM and 45.5 µM in data set [3]. Also, the TGI with HT-29 is more than 100 µM; in data set [1] it was 58.21 µM; in data set [2], 86.27 µM; in the data set with MCF7, more than 100 µM; in the data set on CCRF-CEM, more than 100 µM; in data set [3], more than 100 µM. The CC50 (in the data set on HT-29; with CCRF-CEM; in data set [3]) was more than 100 µM throughout. Besides, the figures for the GI50 at 72 h in data set [1] and in data set [2] were 0.41 µM and 6.84 µM, respectively. In addition, the LC50 (in data set [1]; in data set [2]; in the data set with MCF7) was more than 100 µM throughout.

As to `Nc1nc([SeH])nc2ncccc12`, the GI50 with HT-29 was 36.3 µM; in the data set on MCF7 it was 37.3 µM; with CCRF-CEM, 30.9 µM; in data set [3], 44.3 µM. Also, the TGI in the data set with HT-29 was 89.6 µM; in data set [1], 87.73 µM; in data set [2], 31.05 µM; in the data set with MCF7, more than 100 µM; in the data set on CCRF-CEM, 61.5 µM; in data set [3], 96.6 µM. The values for the CC50 (in the data set with HT-29; with CCRF-CEM; in data set [3]) were more than 100 µM, 92.1 µM and more than 100 µM, respectively. In addition, the GI50 at 72 h in data set [1] came out at 5.89 µM; in data set [2], 5.2 µM. Also, the LC50 in data set [1] is more than 100 µM; in data set [2], 74.98 µM; in the data set with MCF7 it was more than 100 µM.

Take `Nc1nc([SeH])nc2ccccc12`: the GI50 with HT-29 was found to be 52.2 µM; in the data set with MCF7 it was 0.15 µM; in the data set on CCRF-CEM, 25.7 µM; in data set [3], 0.04 µM. Besides, the TGI in the data set on HT-29 was more than 100 µM; in data set [1], more than 100 µM; in data set [2], 36.65 µM; with MCF7 it was more than 100 µM; with CCRF-CEM, 52.4 µM; in data set [3] it was 3.63 µM. The CC50 is more than 100 µM in the data set with HT-29, 79.1 µM with CCRF-CEM and more than 100 µM in data set [3]. Also, the GI50 at 72 h stood at 0.08 µM in data set [1] and 0.69 µM in data set [2]. The LC50 in data set [1] is more than 100 µM; in data set [2] it was 80.37 µM; in the data set with MCF7, more than 100 µM.

Regarding `CSc1nc(NCCCc2ccccc2)c2ccccc2n1`, the GI50 in the data set on HT-29 came out at 19.6 µM; with MCF7 it was 77.2 µM; with CCRF-CEM it was 39.5 µM; in data set [3] it was 50.6 µM. The TGI was 89.5 µM with HT-29; more than 100 µM in data set [1]; more than 100 µM in data set [2]; more than 100 µM in the data set on MCF7; 87.8 µM in the data set on CCRF-CEM; more than 100 µM in data set [3]. For the same compound, the CC50 (in the data set with HT-29; with CCRF-CEM; in data set [3]) was more than 100 µM throughout. In addition, the figures for the GI50 at 72 h in data set [1] and in data set [2] were 73.4 µM and 6.77 µM, respectively. For the same compound, the LC50 (in data set [1]; in data set [2]; in the data set with MCF7) was more than 100 µM each time.

With `CCCCC[Se]c1nc(N)c2ccccc2n1`, the 50% growth inhibitory concentration (GI50) with HT-29 stood at 40.3 µM; with MCF7, 28.6 µM; in the data set on CCRF-CEM, 34.8 µM; in data set [3], 34.6 µM. Also, the TGI in the data set on HT-29 is more than 100 µM; in data set [1], more than 100 µM; in data set [2], 43.6 µM; with MCF7, 59.5 µM; in the data set with CCRF-CEM it was 68 µM; in data set [3] it was 84 µM. Also, the CC50 (with HT-29; with CCRF-CEM; in data set [3]) was more than 100 µM throughout. For the same compound, the values for the GI50 at 72 h in data set [1] and in data set [2] were 52.2 µM and 15.3 µM, respectively. Further, the LC50 in data set [1] was more than 100 µM; in data set [2], 71.85 µM; with MCF7, 90.4 µM.

In the case of `CSc1nc(Nc2ccccc2)c2ccccc2n1`, the GI50 came out at 65.8 µM with HT-29, 78.4 µM in the data set with MCF7, 74.6 µM in the data set with CCRF-CEM and 55.8 µM in data set [3]. For the same compound, the TGI (with HT-29; in data set [1]; in data set [2]; in the data set with MCF7; in the data set on CCRF-CEM; in data set [3]) was more than 100 µM each time. In addition, the CC50 (with HT-29; in the data set on CCRF-CEM; in data set [3]) was more than 100 µM each time. Further, the GI50 at 72 h in data set [1] is 54.8 µM; in data set [2], more than 100 µM. In addition, the LC50 (in data set [1]; in data set [2]; in the data set on MCF7) was more than 100 µM throughout.

With `COc1ccc(CNc2nc([SeH])nc3ccccc23)cc1`, the GI50 in the data set on HT-29 was 71.6 µM; in the data set on MCF7, 42.7 µM; in the data set with CCRF-CEM, more than 100 µM; in data set [3], 7.11 µM. In addition, the TGI was more than 100 µM with HT-29; more than 100 µM in data set [1]; more than 100 µM in data set [2]; 94 µM with MCF7; more than 100 µM with CCRF-CEM; 60.9 µM in data set [3]. Also, the CC50 (with HT-29; in the data set with CCRF-CEM; in data set [3]) was more than 100 µM throughout. The GI50 at 72 h in data set [1] turned out to be 37.4 µM; in data set [2], 71.2 µM. The LC50 (in data set [1]; in data set [2]; with MCF7) was more than 100 µM throughout.

For the compound `CSc1nc(NCc2ccccc2)c2cccnc2n1`, the GI50 was 87.1 µM with HT-29, 39.4 µM with MCF7, 56.3 µM with CCRF-CEM and 5.08 µM in data set [3]. The TGI in the data set on HT-29 is more than 100 µM; in data set [1], 61.7 µM; in data set [2] it was more than 100 µM; in the data set on MCF7, more than 100 µM; in the data set on CCRF-CEM it was 98.5 µM; in data set [3], 51.6 µM. Besides, the CC50 (in the data set on HT-29; in the data set on CCRF-CEM; in data set [3]) was more than 100 µM each time. The GI50 at 72 h in data set [1] is 25.9 µM; in data set [2], 49 µM. Further, the LC50 was 97.51 µM in data set [1], more than 100 µM in data set [2] and more than 100 µM in the data set on MCF7.

`COc1ccc(CNc2nc(S)nc3ccccc23)cc1`: the GI50 in the data set on HT-29 came out at 6.49 µM; in the data set with MCF7, 7.08 µM; with CCRF-CEM it was 10.4 µM; in data set [3] it was 13.5 µM. For the same compound, the TGI amounted to 28.6 µM in the data set on HT-29; 32.5 µM in data set [1]; 36.55 µM in data set [2]; 36.5 µM with MCF7; 41 µM with CCRF-CEM; 45.5 µM in data set [3]. For the same compound, the CC50 with HT-29 was found to be 63.9 µM; in the data set with CCRF-CEM, 71.6 µM; in data set [3], 77.6 µM. Further, the GI50 at 72 h amounted to 6.13 µM in data set [1] and 7.83 µM in data set [2]. The LC50 amounted to 70.18 µM in data set [1], 69.23 µM in data set [2] and 78.4 µM in the data set with MCF7.

For the compound `CSc1nc(NCc2ccc([Se]C)cc2)c2ccccc2n1`, the GI50 in the data set with HT-29 is more than 100 µM; in the data set with MCF7, 36.4 µM; with CCRF-CEM, 63.3 µM; in data set [3] it was 57 µM. Besides, the TGI (in the data set with HT-29; in data set [1]; in data set [2]; with MCF7; in the data set on CCRF-CEM; in data set [3]) was more than 100 µM throughout. For the same compound, the CC50 (in the data set with HT-29; in the data set on CCRF-CEM; in data set [3]) was more than 100 µM each time. Besides, the GI50 at 72 h is 73.5 µM in data set [1] and 70.3 µM in data set [2]. The 50% lethal concentration (LC50) (in data set [1]; in data set [2]; with MCF7) was more than 100 µM throughout.

In the case of `COc1ccc(CNc2nc(SC)nc3ncccc23)cc1`, the GI50 was more than 100 µM in the data set with HT-29, 48.1 µM in the data set with MCF7, more than 100 µM with CCRF-CEM and more than 100 µM in data set [3]. The TGI in the data set with HT-29 was more than 100 µM; in data set [1], more than 100 µM; in data set [2] it was 69.77 µM; with MCF7, more than 100 µM; with CCRF-CEM it was more than 100 µM; in data set [3], more than 100 µM. Besides, the CC50 (with HT-29; in the data set on CCRF-CEM; in data set [3]) was more than 100 µM in each case. The GI50 at 72 h in data set [1] came out at 58.5 µM; in data set [2], 34.2 µM. Also, the LC50 (in data set [1]; in data set [2]; in the data set on MCF7) was more than 100 µM each time.

Take `CSc1ccc(CNc2nc([Se]C)nc3ccccc23)cc1`: the GI50 in the data set with HT-29 is 72.7 µM; in the data set with MCF7, 54.1 µM; with CCRF-CEM, 48.7 µM; in data set [3] it was 37.9 µM. Further, the TGI in the data set on HT-29 was more than 100 µM; in data set [1] it was 78.54 µM; in data set [2] it was more than 100 µM; in the data set with MCF7 it was more than 100 µM; with CCRF-CEM, 86.9 µM; in data set [3] it was 72.4 µM. Further, the CC50 (in the data set on HT-29; in the data set with CCRF-CEM; in data set [3]) was more than 100 µM in each case. The GI50 at 72 h in data set [1] amounted to 35.9 µM; in data set [2], 37.1 µM. Also, the LC50 (in data set [1]; in data set [2]; with MCF7) was more than 100 µM each time.
